Laboratory results taken from ChEMBL document CHEMBL1127451, “Benzoselenazolinone derivatives designed to be glutathione peroxidase mimetics feature inhibition of cyclooxygenase/5-lipoxygenase pathways and anti-inflammatory activity” (1994).

What was measured:
[1] = test system: Rattus norvegicus; test: Tested for acute anti-inflammatory activity of carrageenan-induced foot edema in rats at dose of 3 mg/kg at time interval- 2 hr; assay type: functional
How it was run: (§1)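 Fasted Wistar rats (200–240 g), six per group, receive drug orally in 2% gelatin. One hour later, 0.1 mL 2% carrageenan in 9% NaCl is injected subplantar into the hind paw. Paw volume is measured by water plethysmometry at injection and at 0.5, 1, 2, 3 and 4 h. Results are percent inhibition of swelling versus vehicle-treated rats.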

[2] = test system: Rattus norvegicus; test: Tested for acute anti-inflammatory activity of the antirat serum-induced edema in rats at dose of 3 mg/kg at time interval- 1 hr; assay type: functional
How it was run: as §1, with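 “rabbit antirat serum” for “2% carrageenan in 9% NaCl”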

[3] = test system: Rattus norvegicus; test: Tested for acute anti-inflammatory activity of the antirat serum-induced edema in rats at dose of 30 mg/kg at time interval- 3h; assay type: functional
How it was run: as §1, with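 “rabbit antirat serum” for “2% carrageenan in 9% NaCl”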

[4] = test system: Rattus norvegicus; test: Tested for acute anti-inflammatory activity of the antirat serum-induced edema in rats at dose of 3 mg/kg at time interval- 3h; assay type: functional
How it was run: as §1, with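 “rabbit antirat serum” for “2% carrageenan in 9% NaCl”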

[5] = test system: Rattus norvegicus; test: Tested for acute anti-inflammatory activity of the antirat serum-induced edema in rats at dose of 100 mg/kg at time interval- 1 hr; assay type: functional
How it was run: as §1, with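 “rabbit antirat serum” for “2% carrageenan in 9% NaCl”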

[6] = test system: Rattus norvegicus; test: Tested for acute anti-inflammatory activity of carrageenan-induced foot edema in rats at dose of 30 mg/kg at time interval- 1 hr; assay type: functional; how it was run: as §1
[7] = test system: Rattus norvegicus; test: Tested for acute anti-inflammatory activity of carrageenan-induced foot edema in rats at dose of 3 mg/kg at time interval- 3h; assay type: functional; how it was run: as §1
[8] = test system: Rattus norvegicus; test: Tested for acute anti-inflammatory activity of the antirat serum-induced edema in rats at dose of 3 mg/kg at time interval- 0.5 hr; assay type: functional
How it was run: as §1, with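 “rabbit antirat serum” for “2% carrageenan in 9% NaCl”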

[9] = test system: Rattus norvegicus; test: Tested for acute anti-inflammatory activity of the antirat serum-induced edema in rats at dose of 30 mg/kg at time interval- 2 hr; assay type: functional
How it was run: as §1, with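 “rabbit antirat serum” for “2% carrageenan in 9% NaCl”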

[10] = test system: Rattus norvegicus; test: Tested for acute anti-inflammatory activity of carrageenan-induced foot edema in rats at dose of 3 mg/kg at time interval- 0.5 hr; assay type: functional; how it was run: as §1
[11] = Inhibition of spontaneous lipid peroxidation at 10e-5 M in rat brain homogenate
[12] = test system: Rattus norvegicus; test: Tested for acute anti-inflammatory activity of carrageenan-induced foot edema in rats at dose of 100 mg/kg at time interval- 0.5 hr; assay type: functional; how it was run: as §1
[13] = test system: Rattus norvegicus; test: Tested for acute anti-inflammatory activity of the antirat serum-induced edema in rats at dose of 30 mg/kg at time interval- 0.5 hr; assay type: functional
How it was run: as §1, with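 “rabbit antirat serum” for “2% carrageenan in 9% NaCl”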

[14] = test system: Rattus norvegicus; test: Tested for acute anti-inflammatory activity of carrageenan-induced foot edema in rats at dose of 30 mg/kg at time interval- 2 hr; assay type: functional; how it was run: as §1
[15] = Inhibition of [Fe(2+)]/ascorbate-induced lipid peroxidation at 10e-5 M in rat brain homogenate
[16] = test system: Rattus norvegicus; test: Tested for acute anti-inflammatory activity of carrageenan-induced foot edema in rats at dose of 100 mg/kg at time interval- 3h; assay type: functional; how it was run: as §1
[17] = test system: Rattus norvegicus; test: Tested for acute anti-inflammatory activity of the antirat serum-induced edema in rats at dose of 30 mg/kg at time interval- 4 hr; assay type: functional
How it was run: as §1, with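 “rabbit antirat serum” for “2% carrageenan in 9% NaCl”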

[18] = test system: Rattus norvegicus; test: Tested for acute anti-inflammatory activity of carrageenan-induced foot edema in rats at dose of 100 mg/kg at time interval- 2 hr; assay type: functional; how it was run: as §1
[19] = test system: Rattus norvegicus; test: Tested for acute anti-inflammatory activity of the antirat serum-induced edema in rats at dose of 100 mg/kg at time interval- 2 hr; assay type: functional
How it was run: as §1, with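 “rabbit antirat serum” for “2% carrageenan in 9% NaCl”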

[20] = test system: Rattus norvegicus; test: Tested for acute anti-inflammatory activity of the antirat serum-induced edema in rats at dose of 30 mg/kg at time interval- 1 hr; assay type: functional
How it was run: as §1, with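 “rabbit antirat serum” for “2% carrageenan in 9% NaCl”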

[21] = test system: Rattus norvegicus; test: Tested for acute anti-inflammatory activity of the antirat serum-induced edema in rats at dose of 100 mg/kg at time interval- 4 hr; assay type: functional
How it was run: as §1, with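 “rabbit antirat serum” for “2% carrageenan in 9% NaCl”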

[22] = test system: Rattus norvegicus; test: Tested for acute anti-inflammatory activity of carrageenan-induced foot edema in rats at dose of 30 mg/kg at time interval- 0.5 hr; assay type: functional; how it was run: as §1
[23] = test system: Rattus norvegicus; test: Tested for acute anti-inflammatory activity of carrageenan-induced foot edema in rats at dose of 100 mg/kg at time interval- 4 hr; assay type: functional; how it was run: as §1
[24] = test system: Rattus norvegicus; test: Tested for acute anti-inflammatory activity of carrageenan-induced foot edema in rats at dose of 100 mg/kg at time interval- 1 hr; assay type: functional; how it was run: as §1
[25] = test system: Rattus norvegicus; test: Tested for acute anti-inflammatory activity of the antirat serum-induced edema in rats at dose of 3 mg/kg at time interval- 4 hr; assay type: functional
How it was run: as §1, with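 “rabbit antirat serum” for “2% carrageenan in 9% NaCl”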

[26] = test system: Rattus norvegicus; test: Tested for acute anti-inflammatory activity of the antirat serum-induced edema in rats at dose of 100 mg/kg at time interval- 0.5 hr; assay type: functional
How it was run: as §1, with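 “rabbit antirat serum” for “2% carrageenan in 9% NaCl”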

[27] = test system: Rattus norvegicus; test: Tested for acute anti-inflammatory activity of carrageenan-induced foot edema in rats at dose of 3 mg/kg at time interval- 1 hr; assay type: functional; how it was run: as §1
[28] = test system: Rattus norvegicus; test: Tested for acute anti-inflammatory activity of the antirat serum-induced edema in rats at dose of 3 mg/kg at time interval- 2 hr; assay type: functional
How it was run: as §1, with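 “rabbit antirat serum” for “2% carrageenan in 9% NaCl”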

[29] = test system: Rattus norvegicus; test: Tested for acute anti-inflammatory activity of carrageenan-induced foot edema in rats at dose of 30 mg/kg at time interval- 4 hr; assay type: functional; how it was run: as §1
[30] = test system: Rattus norvegicus; test: Tested for acute anti-inflammatory activity of the antirat serum-induced edema in rats at dose of 100 mg/kg at time interval- 3h; assay type: functional
How it was run: as §1, with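 “rabbit antirat serum” for “2% carrageenan in 9% NaCl”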

[31] = test system: Rattus norvegicus; test: Tested for acute anti-inflammatory activity of carrageenan-induced foot edema in rats at dose of 3 mg/kg at time interval- 4 hr; assay type: functional; how it was run: as §1
[32] = In vitro glutathione peroxidase activity at 2*10e-7M using tert-butyl hydroperoxide, activity given in percentage of ebselen''s activity; assay type: functional
[33] = In vitro glutathione peroxidase activity at 2*10e-7M using hydrogen peroxide, activity given in percentage of ebselen''s activity; assay type: functional
[34] = test system: Rattus norvegicus; test: Tested for acute anti-inflammatory activity of carrageenan-induced foot edema in rats at dose of 30 mg/kg at time interval- 3h; assay type: functional; how it was run: as §1

SMILES | inhibition in vivo at 3 mg/kg [1] [%] | inhibition in vivo at 3 mg/kg [2] [%] | inhibition in vivo at 30 mg/kg [3] [%] | inhibition in vivo at 3 mg/kg [4] [%] | inhibition in vivo at 100 mg/kg [5] [%] | inhibition in vivo at 30 mg/kg [6] [%] | inhibition in vivo at 3 mg/kg [7] [%] | inhibition in vivo at 3 mg/kg [8] [%] | inhibition in vivo at 30 mg/kg [9] [%] | inhibition in vivo at 3 mg/kg [10] [%] | inhibition in vivo at 100 mg/kg [12] [%] | inhibition in vivo at 30 mg/kg [13] [%] | inhibition in vivo at 30 mg/kg [14] [%] | inhibition in vivo at 100 mg/kg [16] [%] | inhibition in vivo at 30 mg/kg [17] [%] | inhibition in vivo at 100 mg/kg [18] [%] | inhibition in vivo at 100 mg/kg [19] [%] | inhibition in vivo at 30 mg/kg [20] [%] | inhibition in vivo at 100 mg/kg [21] [%] | inhibition in vivo at 30 mg/kg [22] [%] | further results
O=C(c1ccccc1)c1ccc2[nH]c(=O)[se]c2c1 | 27.8 | -16.7 | 19.7 | -14.1 | 6 | 14.2 | 27.5 | -41.8 | 25.6 | -42.9 | -76.2 | -9.8 | 31.7 | 58.5 | 25.2 | 51.6 | 12.7 | 5.3 | 19.3 | -22.2 | inhibition [11]: 0%; inhibition [15]: -3%; inhibition in vivo at 100 mg/kg [23]: 55.5%; inhibition in vivo at 100 mg/kg [24]: 9.9%; inhibition in vivo at 3 mg/kg [25]: -1.4%; inhibition in vivo at 100 mg/kg [26]: -0.5%; inhibition in vivo at 3 mg/kg [27]: -7.8%; inhibition in vivo at 3 mg/kg [28]: -10.7%; inhibition in vivo at 30 mg/kg [29]: 26.1%; inhibition in vivo at 100 mg/kg [30]: 18%; inhibition in vivo at 3 mg/kg [31]: 9.6%; GSH-Px activity [32]: 0; GSH-Px activity [33]: 0; inhibition in vivo at 30 mg/kg [34]: 35.6%
Nc1ccc(C(=O)c2ccccc2)cc1[Se][Se]c1cc(C(=O)c2ccccc2)ccc1N | 45 | -7.9 | -3.7 | 0.2 | 7.2 | 43.3 | 32.9 | -16.8 | 0.7 | -33.3 | -27 | -23.4 | 18.7 | 9.2 | 5.5 | 29.2 | 4.9 | -18.2 | 2 | -20.6 | inhibition [11]: 87%; inhibition [15]: 95%; inhibition in vivo at 100 mg/kg [23]: 5%; inhibition in vivo at 100 mg/kg [24]: 40.4%; inhibition in vivo at 3 mg/kg [25]: 4.8%; inhibition in vivo at 100 mg/kg [26]: -37.5%; inhibition in vivo at 3 mg/kg [27]: 39%; inhibition in vivo at 3 mg/kg [28]: -3.3%; inhibition in vivo at 30 mg/kg [29]: 8.5%; inhibition in vivo at 100 mg/kg [30]: -3.9%; inhibition in vivo at 3 mg/kg [31]: 18.2%; GSH-Px activity [32]: 300; GSH-Px activity [33]: 261; inhibition in vivo at 30 mg/kg [34]: 13.7%
O=c1c2ccccc2[se]n1-c1ccccc1 [EBSELEN] | 30.3 | 2.3 | 3.7 | -6.6 | 15.9 | 47.5 | 21.4 | -9.8 | 8.2 | -63.5 | -93.6 | -19.6 | 10.2 | 13.7 | 7.9 | 18.4 | 22 | -3.8 | 16.3 | -54 | inhibition in vivo at 100 mg/kg [23]: 0.6%; inhibition in vivo at 100 mg/kg [24]: 26.9%; inhibition in vivo at 3 mg/kg [25]: -2.6%; inhibition in vivo at 100 mg/kg [26]: 4.9%; inhibition in vivo at 3 mg/kg [27]: 29.1%; inhibition in vivo at 3 mg/kg [28]: -1.1%; inhibition in vivo at 30 mg/kg [29]: -7.5%; inhibition in vivo at 100 mg/kg [30]: 16.7%; inhibition in vivo at 3 mg/kg [31]: 13.5%; GSH-Px activity [32]: 100; GSH-Px activity [33]: 100; inhibition in vivo at 30 mg/kg [34]: -4.1%
